Test results: ChEMBL document CHEMBL3351994, “Synthesis and biological evaluation of novel millepachine derivatives as a new class of tubulin polymerization inhibitors” (J Med Chem, 2014)

Experiments:
Format in all cases: functional, cell-based
[1] = test system: HepG2; experiment: Antiproliferative activity against human HepG2 cells assessed as inhibition of cell proliferation after 48 hrs by MTT assay; conditions: Homo sapiens, HepG2, 48 h
Outline: (§1)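 Cells grown at 37 °C in humidified 5% CO2. K562, C26 and HCT lines in RPMI-1640; other lines in DMEM; both media with 10% FBS, penicillin and streptomycin. 1000 cells/well seeded, incubated overnight, then compound at various doses for 48 h. MTT added for 4 h, formazan dissolved in DMSO, absorbance read at 590 nm. IC50 from dose–response curves, mean ± SEM of at least three independent experiments.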

[2] = test system: A-375; experiment: Antiproliferative activity against human A375 cells assessed as inhibition of cell proliferation after 48 hrs by MTT assay; conditions: A-375, 48 h; outline: as §1
[3] = test system: K562; experiment: Antiproliferative activity against human K562 cells assessed as inhibition of cell proliferation after 48 hrs by MTT assay; conditions: K562, 48 h; outline: as §1

SMILES	IC50 [1]	IC50 [2]	IC50 [3]
COc1ccc(/C=C/C(=O)c2ccc(OC)c3c2OC(C)(C)C=C3)cc1NS(=O)(=O)c1ccc(C)cc1	> 2000 nM	> 2000 nM	> 2000 nM
COc1ccc(/C=C/C(=O)c2ccc(OC)c3c2OC(C)(C)C=C3)cc1NC(=O)[C@@H](C)N	110 nM	360 nM	220 nM
COc1ccc(/C=C/C(=O)c2ccc(OC)c3c2OC(C)(C)C=C3)cc1NC(C)=O	570 nM	430 nM	700 nM
COc1ccc(/C=C/C(=O)c2ccc(OC)c3c2OC(C)(C)C=C3)cc1NS(=O)(=O)C1CC1	1960 nM	1870 nM	1580 nM
COc1ccc(/C=C/C(=O)c2ccc(OC)c3c2OC(C)(C)C=C3)cc1NC(N)=O	1640 nM	1990 nM	1540 nM
C=CC(=O)Nc1cc(/C=C/C(=O)c2ccc(OC)c3c2OC(C)(C)C=C3)ccc1OC	840 nM	1120 nM	1120 nM
COc1ccc(/C=C/C(=O)c2ccc(OC)c3c2OC(C)(C)C=C3)cc1NC(=O)Cc1cccc(C(F)(F)F)c1	> 2000 nM	> 2000 nM	> 2000 nM
COc1ccc(/C=C/C(=O)c2ccc(OC)c3c2OC(C)(C)C=C3)cc1NS(=O)(=O)Cc1ccccc1	> 2000 nM	2000 nM	> 2000 nM
COc1ccc(/C=C/C(=O)c2ccc(OC)c3c2OC(C)(C)C=C3)cc1NS(C)(=O)=O	2000 nM	1800 nM	1770 nM
COc1ccc(/C=C/C(=O)c2ccc(OC)c3c2OC(C)(C)C=C3)cc1NC(=O)C(C)C	830 nM	530 nM	570 nM
COc1ccc(/C=C/C(=O)c2ccc(OC)c3c2OC(C)(C)C=C3)cc1N(Cc1ccccc1)Cc1ccccc1	> 2000 nM	> 2000 nM	114 nM
CCN(CC)c1cc(/C=C/C(=O)c2ccc(OC)c3c2OC(C)(C)C=C3)ccc1OC	> 2000 nM	> 2000 nM	> 2000 nM
COc1ccc(/C=C/C(=O)c2ccc(OC)c3c2OC(C)(C)C=C3)cc1NCCN1CCOCC1	> 2000 nM	> 2000 nM	> 2000 nM
